Measured values as given in PMC5940269 (The Journal of Experimental Medicine, 2018).
pIC50: −log10 of the molar value. Like-named read-outs stand apart in the source and are kept apart here.

Key:
SCW-induced arthritis = assay: Streptococcal cell wall; format: in vivo, rat; details: for paw swelling: oral gavage 2×/day from day 9, CDD-450 5 or 10 mg/kg, CDD-110 1.5 mg/kg
Summary of the method: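 Adult female Lewis rats (180 g) received SCW preparation i.p. at 15 mg/kg, and acute paw edema was tracked on days 2–8. Paw volume was measured by plethysmometer every other day to day 21, and hind paws were scanned by µCT at day 21.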

WT and NOMID BMMs = assay: IL-1β secretion by LPS-primed BMMs; format: cell-based, mouse; details: 100 ng/ml LPS 3 h; WT cells plus 15 µM nigericin 30 min
Summary of the method: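 BMMs were derived over ~5 d in 1:10 CMG 14-12 supernatant (M-CSF source), plated at 10^4/well and kept 24 h. They were pretreated 1 h with vehicle (0.5% DMSO final), test compound or IKK2 inhibitor, then given 100 ng/ml LPS for 3 h without a media change. WT cells then received 15 µM nigericin for 30 min. IL-1β in conditioned media was measured by ELISA; triplicates, ≥3 independent experiments.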

[1] = system: WT and NOMID bone marrow macrophages (BMMs); assay: qPCR/Western analysis of LPS-induced expression in BMMs; format: cell-based, mouse; details: for IL-18 expression: in vitro
Summary of the method: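 WT and NOMID BMMs were preincubated 1 h with test compound or IKK2 inhibitor (0.5% DMSO final), then given 100 ng/ml LPS for 3 or 8 h. Transcripts were measured by SYBR green qPCR after RNA extraction and reverse transcription. Protein (NLRP3, pro-caspase-1) was measured by Western blot of RIPA lysates. Triplicates, ≥3 independent experiments.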

WT or NOMID BMMs = assay: mRNA stability; format: cell-based, mouse; details: LPS 3 h then 1 µg/ml actinomycin D plus inhibitor
Summary of the method: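 WT and NOMID BMMs were stimulated with 100 ng/ml LPS for 3 h, then exposed simultaneously to 1 µg/ml actinomycin D and test compound, MK2 inhibitor or IKK2 inhibitor. Cells were lysed at 0, 2, 4 or 6 h. After RNA extraction and reverse transcription, SYBR green qPCR tracked decay of IL-1β, IL-6, NLRP3 and TNF-α mRNA. Triplicates, ≥3 independent experiments.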

[2] = system: human PBMC from CAPS patients and healthy control; assay: IL-1β production and mRNA stability in human PBMC; format: cell-based
Summary of the method: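 Human PBMC from a CAPS patient or healthy control. For secretion, cells were cultured 16 h at 32°C or 37°C with DMSO or test compound, or with 100 ng/ml LPS for 16 h at 37°C, and IL-1β in conditioned media was measured by ELISA. For mRNA stability, cells got 10 ng/ml LPS for 3 h, then 1 µg/ml actinomycin D plus inhibitor, were lysed at 0–6 h and analysed by SYBR qPCR. Triplicates, ≥2 independent experiments.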

[3] = system: LPS-induced TNF-α expression; assay: LPS-induced TNF-α production in mice fed inhibitor chow; format: in vivo; details: CDD-450 chow 1,000 ppm; LPS 0.025 mg/kg for 1 h
Summary of the method: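 Eight-week-old WT female mice (six/group) were fed normal chow or inhibitor chow (1,000 or 516 ppm). At the indicated weeks they were challenged i.v. with Salmonella typhosa LPS, 0.025 mg/kg in saline. Blood was collected by cardiac puncture 60 min later, and serum TNF-α was measured by ELISA.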

NOMID^c mice = assay: NOMID^c mice; format: in vivo; details: CDD-450 chow
Summary of the method: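 Nlrp3fl(D301N)/+;Cre-ERTM mice (C57BL/6) were given tamoxifen i.p., 75 mg/kg every other day, three times weekly for 2 wk; Cre-ERTM littermates were controls. Three-month-old mice received normal or compound chow from 3 d before tamoxifen. Body weight (10–11/group) and survival (12–13/group) were scored every 2–3 d. Endpoint was 4 wk later: decalcified 5-µm bone sections were TRAP-stained and osteoclasts counted on trabecular and cortical surfaces (4–6 mice/group).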

cardiac hERG channel = cardiac hERG channel (Homo sapiens, UniProt Q12809); assay: hERG channel inhibition
cardiac hERG channel, sequence (Q12809 whole entry): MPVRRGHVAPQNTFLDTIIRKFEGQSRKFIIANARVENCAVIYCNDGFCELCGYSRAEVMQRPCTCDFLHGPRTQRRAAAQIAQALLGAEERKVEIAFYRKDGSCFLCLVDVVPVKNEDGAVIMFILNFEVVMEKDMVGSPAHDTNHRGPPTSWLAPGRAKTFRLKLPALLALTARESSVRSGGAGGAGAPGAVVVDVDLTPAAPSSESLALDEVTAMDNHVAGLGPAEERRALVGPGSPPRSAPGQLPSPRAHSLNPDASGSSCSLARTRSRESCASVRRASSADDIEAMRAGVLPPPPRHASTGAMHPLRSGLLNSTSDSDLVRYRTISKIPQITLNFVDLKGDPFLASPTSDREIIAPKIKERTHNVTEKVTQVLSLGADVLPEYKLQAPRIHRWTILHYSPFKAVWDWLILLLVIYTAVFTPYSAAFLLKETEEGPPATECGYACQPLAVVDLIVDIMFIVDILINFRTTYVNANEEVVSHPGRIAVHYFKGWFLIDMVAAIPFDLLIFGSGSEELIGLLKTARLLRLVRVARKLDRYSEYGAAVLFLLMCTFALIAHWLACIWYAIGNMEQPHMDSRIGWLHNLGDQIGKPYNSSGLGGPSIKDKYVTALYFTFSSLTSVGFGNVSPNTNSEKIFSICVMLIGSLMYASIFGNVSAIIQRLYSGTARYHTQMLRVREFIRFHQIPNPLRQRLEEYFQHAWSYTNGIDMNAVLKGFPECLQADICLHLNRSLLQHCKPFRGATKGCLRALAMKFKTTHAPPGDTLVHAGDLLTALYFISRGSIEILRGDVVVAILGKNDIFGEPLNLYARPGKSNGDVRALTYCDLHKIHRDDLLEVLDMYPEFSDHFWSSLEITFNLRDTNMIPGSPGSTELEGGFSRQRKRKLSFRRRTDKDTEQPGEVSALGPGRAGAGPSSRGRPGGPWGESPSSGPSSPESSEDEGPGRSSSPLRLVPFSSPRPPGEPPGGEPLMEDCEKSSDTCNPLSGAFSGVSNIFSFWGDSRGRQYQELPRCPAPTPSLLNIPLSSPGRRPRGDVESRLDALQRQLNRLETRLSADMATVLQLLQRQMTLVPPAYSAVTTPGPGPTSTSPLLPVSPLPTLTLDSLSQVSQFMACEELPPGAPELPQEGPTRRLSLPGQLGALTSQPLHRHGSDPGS

p38α–PRAK = p38α–PRAK (Homo sapiens, UniProt Q16539); assay: p38α–MK2 and p38α–PRAK assays; format: biochemical
p38α–PRAK, sequence (Q16539 whole entry): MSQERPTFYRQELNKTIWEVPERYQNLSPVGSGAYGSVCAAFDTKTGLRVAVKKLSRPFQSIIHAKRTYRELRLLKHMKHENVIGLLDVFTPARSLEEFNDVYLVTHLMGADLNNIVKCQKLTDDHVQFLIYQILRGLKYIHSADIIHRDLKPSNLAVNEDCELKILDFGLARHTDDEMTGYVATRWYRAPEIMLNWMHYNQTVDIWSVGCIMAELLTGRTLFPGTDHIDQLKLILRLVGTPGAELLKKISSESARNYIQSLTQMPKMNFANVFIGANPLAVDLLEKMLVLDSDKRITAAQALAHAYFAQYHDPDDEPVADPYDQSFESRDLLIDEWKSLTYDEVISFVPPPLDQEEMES
p38α–PRAK, sequence (Q8IW41 whole entry partner): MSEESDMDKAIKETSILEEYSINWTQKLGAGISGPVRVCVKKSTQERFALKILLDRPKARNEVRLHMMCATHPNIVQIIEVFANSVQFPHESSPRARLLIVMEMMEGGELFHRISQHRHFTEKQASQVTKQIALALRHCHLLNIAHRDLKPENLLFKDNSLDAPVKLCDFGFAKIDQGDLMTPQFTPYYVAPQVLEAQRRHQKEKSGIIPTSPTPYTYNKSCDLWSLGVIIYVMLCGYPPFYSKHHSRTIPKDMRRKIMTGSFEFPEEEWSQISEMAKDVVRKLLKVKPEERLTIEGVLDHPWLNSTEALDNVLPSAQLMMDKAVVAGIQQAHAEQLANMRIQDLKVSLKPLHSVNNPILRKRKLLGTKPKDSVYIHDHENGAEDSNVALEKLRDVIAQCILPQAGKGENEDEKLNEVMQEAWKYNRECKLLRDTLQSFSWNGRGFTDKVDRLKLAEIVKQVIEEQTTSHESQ

[4] = system: NLRP3 inflammasome / caspase-1; assay: Microscopic analysis of active caspase-1; format: cell-based, mouse; details: LPS-primed cells, 15 µM nigericin with 10 µM CDD-450, 30 min
Summary of the method: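 BMMs were plated at 5 × 10^4/well for 24 h, primed with 100 ng/ml LPS for 3 h, then treated 30 min with 10 µM test compound and/or 15 µM nigericin. Active caspase-1 was labelled with FLICA FAM-YVAD-FMK (30 min, 37°C). Cells were washed, fixed in 10% buffered formalin and DAPI-counterstained, then imaged by fluorescence microscopy with image analysis.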

[5] = system: LPS-induced production of TNF-α, IL-1β and IL-6; assay: LPS-induced cytokine production in various in vitro systems and animal models; format: cell-based
Summary of the method: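 U937 premonocytic cells, grown in RPMI 1640 with 10% FBS, were differentiated with 20 ng/ml PMA for 24 h. They were pretreated with vehicle or test compound, then stimulated with 100 ng/ml LPS for 4 h. TNF-α, IL-1β and IL-6 were measured in conditioned media.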

[6] = Body weight of WT mice on CDD-450 chow; format: in vivo
[7] = In vivo tolerability, 14 consecutive days oral gavage; details: rat
MK2 phosphorylation = assay: Western blot of LPS-stimulated MK2 phosphorylation in BMMs; format: cell-based, mouse; details: 10 µM CDD-450, 100 ng/ml LPS, WT BMMs
[8] = Cytotoxicity at efficacious concentrations; format: cell-based; details: efficacious concentrations tested in this study; not depicted
p38β = p38β (Homo sapiens, UniProt Q15759); assay: Kinase selectivity, p38β; format: biochemical; details: CDD-450 tested at 5 µM
p38β, sequence (Q15759 whole entry): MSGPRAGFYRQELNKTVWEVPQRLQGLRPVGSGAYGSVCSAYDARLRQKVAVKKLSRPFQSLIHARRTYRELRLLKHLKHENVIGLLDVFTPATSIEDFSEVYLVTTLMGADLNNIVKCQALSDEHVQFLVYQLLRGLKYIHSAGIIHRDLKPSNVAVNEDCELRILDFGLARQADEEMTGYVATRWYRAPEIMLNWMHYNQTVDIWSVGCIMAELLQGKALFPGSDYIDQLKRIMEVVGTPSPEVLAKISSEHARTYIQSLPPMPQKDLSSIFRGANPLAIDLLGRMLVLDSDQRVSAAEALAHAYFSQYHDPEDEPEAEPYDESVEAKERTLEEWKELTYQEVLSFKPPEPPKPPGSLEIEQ

p38α–ATF2 = assay: p38α–MK2 and p38α–ATF2 assays; format: biochemical
WT BMMs = assay: Osteoclast formation in vitro induced by RANKL; format: cell-based, mouse; details: 50 ng/ml RANKL for 4 d
Summary of the method: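 WT BMMs were plated at 5 × 10^3/well in 1:50 CMG supernatant plus RANKL with DMSO or test compound for 4 d, medium changed every other day, at 37°C, 5% CO2. Cells were fixed 10 min in 3.7% formaldehyde/0.1% Triton X-100, then TRAP-stained 30 min at room temperature. TRAP+ cells with ≥3 nuclei were scored as osteoclasts. Triplicates, ≥3 independent experiments.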

p38α–MK2 complex = assay: Surface plasmon resonance analysis of p38α binding to immobilized MK2; details: 10 nM p38α, immobilized GST-MK2
RA synovial fibroblasts = assay: IL-1β-induced responses in synovial fibroblasts from an RA patient; format: cell-based, human
Summary of the method: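 Synovial fibroblasts from an RA patient were preincubated 1 h with inhibitors, then given 10 ng/ml IL-1β for 3 h, with transcripts measured by qPCR. For mRNA stability, IL-1β was added for 3 h, then 1 µg/ml actinomycin D plus test compound or IKK2 inhibitor, with cells lysed at 0, 2, 4 or 6 h. For p-MK2 (Thr334) Western blot, cells had 1 h preincubation with 10 µM test compound before IL-1β. Triplicates, ≥2 independent experiments.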

Pharmacokinetics = assay: Pharmacokinetics; set-up: species or system mice, rats, and dogs; details: in vivo
U937 cells = assay: LPS-stimulated phosphorylation of signaling proteins in U937 cells; format: cell-based, human
Summary of the method: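 U937 cells were differentiated into macrophages with 20 ng/ml PMA for 24 h. They were pretreated 1 h with vehicle (0.5% DMSO final) or test compound, then stimulated with 100 ng/ml LPS. Phosphorylation of signalling proteins was assessed by Western blotting, ELISA or MesoScale kits.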

193 kinases = assay: Kinase selectivity across the human kinome; format: biochemical; details: CDD-450 tested at 5 µM
[9] = 100 ng/ml LPS, inhibitor preincubated 1 h
[10] = 10 ng/ml IL-1β 3 h then actinomycin D

In the case of CNC(=O)c1ccc(C)c(-n2c(C)cc(OCc3ccc(F)cc3F)c(Br)c2=O)c1 [CDD-110, reference compound], the paw swelling (SCW-induced arthritis) was “inhibited”.
For CN1CCN(c2cc(C(=O)Nc3ccc4c(c3)-c3c(c(C(N)=O)nn3-c3ccc(F)cc3)CC4)c(Cl)cn2)CC1 [PHA-408, reference compound], the “IL-1β secretion by LPS-primed WT and NOMID BMMs” value (WT and NOMID BMMs) was “inhibited”, the NLRP3 expression ([1]; 100 ng/ml LPS) was “decreased” and the IL-18 expression ([1]; 100 ng/ml LPS) was “decreased”. The “LPS-induced IL-1β mRNA expression” value [1, 9] was “inhibited”.
For Cc1ccc(-c2ccc3c(ccc4sc5c(c43)NC[C@@H](C)NC5=O)n2)cn1 [PF-3644022, reference compound], the “degradation of IL-1β mRNA” value (WT or NOMID BMMs) was “promoted the degradation” and the “degradation of TNF-α mRNA” value (WT or NOMID BMMs) was “promoted the degradation”.
With Cc1cnc(-c2ccnc(C(C)(C)O)n2)cc1-n1c(C)cc(OCc2ncc(F)cc2F)c(Cl)c1=O [CDD-450] the “IL-1β mRNA instability in human PBMC” value ([2]; 10 ng/ml LPS 3 h then actinomycin D) was “promoted”, the “LPS-stimulated IL-1β secretion by healthy control PBMC” value ([2]; 100 ng/ml LPS 16 h at 37°C) was “reduced” and the “IL-1β secretion by CAPS PBMC” value ([2]; 16 h at 32°C, spontaneous) was “reduced”. The “degradation of TNF-α mRNA induced by LPS in human PBMC” value ([2]; not depicted) was “accentuated”, the “decay of NLRP3 mRNA” value (WT or NOMID BMMs) was “no effect” and the “degradation of IL-1β mRNA” value (WT or NOMID BMMs) was “promoted the degradation”. The “degradation of IL-6 mRNA” value (WT or NOMID BMMs) was “promoted the degradation”, the “persistence of efficacy in blocking LPS-induced TNF-α expression after dosing” value [3] was “up to 4 wk” and the “IL-1β secretion by LPS-primed WT and NOMID BMMs” value (WT and NOMID BMMs) was “inhibited”. For the same compound, the “body weight loss of NOMID^c mice versus untreated NOMID^c mice” value (NOMID^c mice) was “lost significantly less body weight”, the “increased number of osteoclasts on trabecular and cortical bone surfaces” value (NOMID^c mice) was “prevented” and the “skin lesions and death over the 7-wk period” value (NOMID^c mice; untreated: ∼35% skin lesions, 20% died) was “neither occurred”. For the same compound, the “inhibition of the cardiac hERG channel” value (cardiac hERG channel) was “did not inhibit”, the “fold more potent in inhibiting p38α–MK2 than p38α–PRAK” value (p38α–PRAK) was “at least 700 ×” and the “nigericin-induced activation of caspase-1 (fluorescent foci)” value [4] was “no effect”. For the same compound, the pIC50 ([5]; read-out: IC50, LPS-induced production of IL-1β) was 8.00 to 9.00, the pIC50 ([5]; read-out: IC50, LPS-induced production of IL-6) was about 7.00 and the pIC50 ([5]; read-out: IC50, LPS-induced production of TNF-α) was 8.00 to 9.00. For the same compound, the “joint destruction, 3D µCT reconstruction” value (SCW-induced arthritis; 5 mg/kg CDD-450 2×/day) was “joint protective effects”, the paw swelling (SCW-induced arthritis) was “inhibited” and the bone mineral density (SCW-induced arthritis; µCT at day 21) was “preserved”. For the same compound, the “tolerability of concomitant exposure to CDD-450 chow and tamoxifen” value ([6]; WT mice) was “not well tolerated”, the “body weight of WT mice, CDD-450 chow versus normal chow” value ([6]; no tamoxifen) was “gained body weight undistinguishably” and the “body weight of WT mice, CDD-450 chow plus tamoxifen, compared with normal chow” value ([6]; tamoxifen for 2 wk) was “lost body weight”. For the same compound, the “well tolerated exposure relative to the predicted Cmax efficacious exposure” value [7] was over 30 ×, the “LPS-stimulated MK2 phosphorylation at 15 and 30 min” value (MK2 phosphorylation) was “inhibited” and the “LPS-stimulated MK2 phosphorylation at 180 min” value (MK2 phosphorylation) was “little effect”. The NLRP3 expression ([1]; 100 ng/ml LPS) was “no effect”, the IL-18 expression ([1]; 100 ng/ml LPS) was “no direct effect” and the “LPS-induced IL-1β mRNA expression” value [1, 9] was “inhibited”. For the same compound, the “LPS-induced IL-6 mRNA expression” value [1, 9] was “inhibited”, the “LPS-induced TNF-α mRNA expression” value [1, 9] was “inhibited” and the “expression of NLRP3 interacting partners ASC, caspase-1 and NEK7” value ([1]; not depicted) was “no effect”. The cytotoxicity [8] was “not cytotoxic”, the “cross-reactivity on p38β” value (p38β) was “crossed over” and the “fold more potent in inhibiting p38α–MK2 than p38α–ATF2” value (p38α–ATF2) was “at least 700 ×”. For the same compound, the “in vitro osteoclast formation induced by RANKL” value (WT BMMs) was “inhibited”, the “stabilization of the p38α–MK2 complex (increased t1/2) relative to p38α–MK2 alone” value (p38α–MK2 complex) was 47.5 × and the “IL-1β mRNA levels induced by IL-1β” value (RA synovial fibroblasts; 10 ng/ml IL-1β 3 h) was “decreased”. The “degradation of TNF-α mRNA induced by IL-1β” value (RA synovial fibroblasts; [10]) was “accentuated”, the “loss of IL-1β transcripts” value (RA synovial fibroblasts; [10]) was “accelerated” and the “MK2 phosphorylation induced by IL-1β” value (RA synovial fibroblasts; 10 µM CDD-450, 10 ng/ml IL-1β) was “blocked”. For the same compound, the half-life (Pharmacokinetics) was “long”, the volume of distribution (Pharmacokinetics) was “high” and the oral bioavailability (Pharmacokinetics; po) was “high”. For the same compound, the “LPS activation of the ERK1/2 pathway” value (U937 cells) was “no inhibitory effect”, the “LPS activation of the JNK pathway” value (U937 cells) was “no inhibitory effect” and the “MK2 phosphorylation induced by LPS” value (U937 cells) was “blocked”. For the same compound, the “potency differential for inhibiting the 193 kinases tested” value (193 kinases) was over 350 ×.
